Measurements from ChEMBL document CHEMBL1139836, “Development of orally bioavailable and CNS penetrant biphenylaminocyclopropane carboxamide bradykinin B1 receptor antagonists” (J Med Chem, 2007).

Experiments:
LLC-PK1 = test: Ratio of transport from basolateral to apical over apical to basolateral in LLC-PK1 cells expressing human MDR1; assay type: ADME, cell-based, Sus scrofa; conditions: pig
Outline: (§1)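 LLC-PK1 cells expressing human MDR1, grown in M199 with 10% FBS on 96-well filters and used on day 4. Equilibrated 30 min in HBSS with 1 mM HEPES, then test compound at 5 µM. 1 µM verapamil served as P-gp substrate control. Transport in both directions measured in triplicate by LC/MS/MS or scintillation.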

human MDR1 (P-gp) = test: Apparent permeability in LLC-PK1 cells expressing human MDR1; assay type: ADME, cell-based, Sus scrofa; conditions: pig, LLC-PK1; outline: as §1
B2 bradykinin receptor = target: T1, B2 bradykinin receptor (Homo sapiens, UniProt P30411); test: Inhibition of human bradykinin B2 receptor
T1 sequence (P30411 whole entry): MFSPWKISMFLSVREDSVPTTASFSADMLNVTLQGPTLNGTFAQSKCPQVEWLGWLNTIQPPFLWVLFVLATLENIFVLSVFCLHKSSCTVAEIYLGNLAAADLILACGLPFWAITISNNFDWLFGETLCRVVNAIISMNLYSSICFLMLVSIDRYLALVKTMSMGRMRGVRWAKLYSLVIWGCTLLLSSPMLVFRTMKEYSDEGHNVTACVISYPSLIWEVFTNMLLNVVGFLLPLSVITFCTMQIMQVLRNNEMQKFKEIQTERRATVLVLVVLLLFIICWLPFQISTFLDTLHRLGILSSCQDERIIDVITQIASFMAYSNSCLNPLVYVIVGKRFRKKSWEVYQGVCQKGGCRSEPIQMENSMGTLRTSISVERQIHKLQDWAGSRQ
Outline: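 Human B2 receptor expressed in CHO cells, membrane binding with 1 nM [3H]bradykinin, 2% DMSO final, 60 min at 22 °C, then filtered and counted. Nonspecific binding defined with 1 µM bradykinin. Ki reported.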

B1 bradykinin receptor [1] = target: T2, B1 bradykinin receptor (Homo sapiens, UniProt P46663); test: Displacement of [3H]des-Arg10 Leu9 kallidin from human bradykinin B1 receptor expressed in CHO cells; assay type: cell-based
T2 sequence (P46663 whole entry): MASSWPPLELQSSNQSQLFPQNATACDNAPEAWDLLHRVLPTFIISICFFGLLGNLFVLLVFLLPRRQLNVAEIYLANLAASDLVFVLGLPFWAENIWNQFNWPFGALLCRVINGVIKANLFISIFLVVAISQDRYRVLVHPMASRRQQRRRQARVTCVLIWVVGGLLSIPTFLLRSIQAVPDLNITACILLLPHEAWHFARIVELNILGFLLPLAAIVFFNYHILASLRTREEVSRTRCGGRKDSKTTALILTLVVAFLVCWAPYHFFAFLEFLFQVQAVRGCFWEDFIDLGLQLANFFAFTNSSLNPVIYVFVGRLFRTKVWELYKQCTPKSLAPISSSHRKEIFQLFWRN
Outline: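 Membranes from CHO cells stably expressing human B1, used at 0.2 mg/mL protein in pH 7.4 HEPES/NaCl/KCl buffer with 100 nM enalaprilat, 140 µg/mL bacitracin and 0.1% BSA. Radioligand 0.2 nM [3H]des-arg10 leu9 kallidin, 2% DMSO final, incubated 60 min at 22 °C, then filtered and counted. Nonspecific binding defined with 1 µM des-arg10 kallidin. Ki values, at least two experiments averaged.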

[2] = Lipophilicity, Log P of the compound; assay type: physicochemical; conditions: octanol/water
[3] = Oral bioavailability in Sprague-Dawley rat at 10 mg/kg, po and 2 mg/kg, iv; assay type: ADME, organism-based; conditions: in vivo
Outline: (§2)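 Sprague-Dawley rats, n = 3, dosed orally at 10 mg/kg and iv at 2 mg/kg. F% from oral versus iv exposure; half-life in hours, clearance in mL/min/kg.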

[4] = Half life in Sprague-Dawley rat at 10 mg/kg, po and 2 mg/kg, iv; assay type: ADME, organism-based; conditions: in vivo; outline: as §2
[5] = Clearance in Sprague-Dawley rat at 10 mg/kg, po and 2 mg/kg, iv; assay type: ADME, organism-based; conditions: in vivo; outline: as §2
B1 bradykinin receptor [6] = target: T2, B1 bradykinin receptor; test: Activity at human bradykinin B1 receptor assessed as inhibition of Des-arg kallidin-induced increase of cytosolic calcium in CHO cells by FLIPR; assay type: functional, cell-based
Outline: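 CHO cells stably expressing human B1 receptor, seeded 25 000/well and grown overnight at 37 °C, then loaded 60 min at 37 °C with 4 µM fluo-3 AM and 1 mM probenecid. Antagonist added 2 min before 3 nM des-arg10 kallidin, run at 37 °C. At least eight concentrations per curve give IC50. At least two experiments averaged.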

[7] = Oral bioavailability in Mongrel dog at 3 mg/kg, po and 1 mg/kg, iv; assay type: ADME, organism-based, Canis lupus familiaris; conditions: in vivo
Outline: (§3)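 Mongrel dogs, n = 2, dosed orally at 3 mg/kg and iv at 1 mg/kg. F%, half-life in hours, clearance in mL/min/kg.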

[8] = Half life in Mongrel dog at 3 mg/kg, po and 1 mg/kg, iv; assay type: ADME, organism-based, Canis lupus familiaris; conditions: in vivo; outline: as §3
[9] = Clearance in Mongrel dog at 3 mg/kg, po and 1 mg/kg, iv; assay type: ADME, organism-based, Canis lupus familiaris; conditions: in vivo; outline: as §3
[10] = Oral bioavailability in rhesus monkey at 3 mg/kg, po and 1 mg/kg, iv; assay type: ADME, organism-based, Macaca mulatta; conditions: in vivo
Outline: (§4)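 Rhesus monkeys, n = 2, dosed orally at 3 mg/kg and iv at 1 mg/kg. F%, half-life in hours, clearance in mL/min/kg.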

[11] = Half life in rhesus monkey at 3 mg/kg, po and 1 mg/kg, iv; assay type: ADME, organism-based, Macaca mulatta; conditions: in vivo; outline: as §4
[12] = Clearance in rhesus monkey at 3 mg/kg, po and 1 mg/kg, iv; assay type: ADME, organism-based, Macaca mulatta; conditions: in vivo; outline: as §4
Liver microsomes [13] = test: Stability in rat liver microsomes; assay type: ADME, Microsome
[14] = Stability in dog liver microsomes; assay type: ADME, Canis lupus familiaris, Microsome
[15] = Stability in monkey liver microsomes; assay type: ADME, Macaca mulatta, Microsome; conditions: rhesus monkey
Liver microsomes [16] = test: Stability in human liver microsomes; assay type: ADME, Microsome
[17] = Stability in rat hepatocytes; assay type: ADME, cell-based, Hepatocyte
[18] = Stability in human hepatocytes; assay type: ADME, cell-based, Hepatocyte

COC(=O)c1c(F)cccc1-c1ccc(CNC(=O)C2(NC(C)=O)CC2)c(F)c1
Ratio (LLC-PK1): 6.3
Papp (human MDR1 (P-gp)): 24 ×10⁻⁶ cm/s
IC50 (B2 bradykinin receptor): > 10000 nM
Ki (B1 bradykinin receptor [1]): 11.6 nM

COC(=O)c1c(F)cccc1-c1ccc(CNC(=O)C2(NC(=O)C(C)(Cl)Cl)CC2)c(F)c1
IC50 (B2 bradykinin receptor): > 10000 nM
Ki (B1 bradykinin receptor [1]): 119 nM

COC(=O)c1c(F)cccc1-c1ccc(CNC(=O)C2(NC(=O)C(Cl)Cl)CC2)c(F)c1
logP [2]: 2.8
Ratio (LLC-PK1): 2.8
Papp (human MDR1 (P-gp)): 21 ×10⁻⁶ cm/s
IC50 (B2 bradykinin receptor): > 10000 nM
Ki (B1 bradykinin receptor [1]): 0.54 nM

C[C@@H](NC(=O)C1(NC(=O)C(F)(F)F)CC1)c1ccc(-c2cccc(Cl)c2-c2nnn(C)n2)cc1F
bioavailability [3]: 50%
half-life [4]: 0.7 h
clearance [5]: 12 mL/min/kg
Ki (B1 bradykinin receptor [1]): 0.66 nM

COC(=O)c1c(F)cccc1-c1ccc(CNC(=O)C2(NC(=O)C(F)(F)F)CC2)c(F)c1
logP [2]: 2.7
Ratio (LLC-PK1): 4.1
Papp (human MDR1 (P-gp)): 23 ×10⁻⁶ cm/s
IC50 (B2 bradykinin receptor): > 10000 nM
Ki (B1 bradykinin receptor [1]): 1.47 nM

C[C@@H](NC(=O)C1(NC(=O)C(F)(F)F)CC1)c1ccc(-c2cccc(F)c2-c2nnnn2C)cc1F
Ratio (LLC-PK1): 15.5
Papp (human MDR1 (P-gp)): 19 ×10⁻⁶ cm/s
Ki (B1 bradykinin receptor [1]): 62.5 nM

CCC(=O)c1c(Cl)cccc1-c1ccc([C@@H](C)NC(=O)C2(NC(=O)C(F)(F)F)CC2)c(F)c1
Ratio (LLC-PK1): 1.6
Papp (human MDR1 (P-gp)): 27 ×10⁻⁶ cm/s
Ki (B1 bradykinin receptor [1]): 1.95 nM

COC(=O)c1c(F)cccc1-c1ccc([C@@H](C)NC(=O)C2(NC(=O)C(F)F)CC2)c(F)c1
Ratio (LLC-PK1): 3.2
Papp (human MDR1 (P-gp)): 31 ×10⁻⁶ cm/s
Ki (B1 bradykinin receptor [1]): 0.4 nM

COC(=O)c1c(F)cccc1-c1ccc([C@H](C)NC(=O)C2(NC(=O)CC(F)(F)F)CC2)c(F)c1
Ki (B1 bradykinin receptor [1]): 22 nM

C[C@@H](NC(=O)C1(NC(=O)C(F)(F)F)CC1)c1ccc(-c2cccc(F)c2-c2nnn(C)n2)cc1F
IC50 (B1 bradykinin receptor [6]): 0.65 nM
bioavailability [3]: 48%
half-life [4]: 0.7 h
clearance [5]: 11 mL/min/kg
Ki (B1 bradykinin receptor [1]): 0.6 nM

COC(=O)c1c(F)cccc1-c1ccc([C@@H](C)NC(=O)C2(NC(C)=O)CC2)c(F)c1
Ratio (LLC-PK1): 8.6
Papp (human MDR1 (P-gp)): 21 ×10⁻⁶ cm/s
Ki (B1 bradykinin receptor [1]): 0.93 nM

C[C@@H](NC(=O)C1(NC(=O)C(F)(F)F)CC1)c1ccc(-c2cccc(F)c2C(F)(F)F)cc1F
Ratio (LLC-PK1): 2
Papp (human MDR1 (P-gp)): 32 ×10⁻⁶ cm/s
IC50 (B1 bradykinin receptor [6]): 7.3 nM
bioavailability [3]: 30%
half-life [4]: 2.6 h
clearance [5]: 10 mL/min/kg
Ki (B1 bradykinin receptor [1]): 1.44 nM

COC(=O)c1c(F)cccc1-c1ccc(CNC(=O)C2(NC(=O)C(F)Cl)CC2)c(F)c1 (centres undefined)
IC50 (B2 bradykinin receptor): > 10000 nM
Ki (B1 bradykinin receptor [1]): 2.8 nM

COC(=O)c1c(F)cccc1-c1ccc(CNC(=O)C2(NC(=O)C(F)(F)Cl)CC2)c(F)c1
Ratio (LLC-PK1): 2.8
Papp (human MDR1 (P-gp)): 29 ×10⁻⁶ cm/s
IC50 (B2 bradykinin receptor): > 10000 nM
Ki (B1 bradykinin receptor [1]): 2.5 nM

CCOC(=O)c1c(Cl)cccc1-c1ccc([C@@H](C)NC(=O)C2(NC(=O)C(F)(F)F)CC2)c(F)c1
IC50 (B1 bradykinin receptor [6]): 9.1 nM
bioavailability [3]: 45%
half-life [4]: 1.1 h
clearance [5]: 8.4 mL/min/kg
Ki (B1 bradykinin receptor [1]): 1.35 nM

COC(=O)c1c(F)cccc1-c1ccc(CNC(=O)C2(NC(=O)C(F)F)CC2)c(F)c1
logP [2]: 2.4
Ratio (LLC-PK1): 3.4
Papp (human MDR1 (P-gp)): 33 ×10⁻⁶ cm/s
IC50 (B2 bradykinin receptor): > 10000 nM
Ki (B1 bradykinin receptor [1]): 13.5 nM

Cc1noc(-c2c(F)cccc2-c2ccc([C@@H](C)NC(=O)C3(NC(=O)C(F)(F)F)CC3)c(F)c2)n1
Ratio (LLC-PK1): 5.6
Papp (human MDR1 (P-gp)): 37 ×10⁻⁶ cm/s
IC50 (B1 bradykinin receptor [6]): 0.89 nM
bioavailability [3]: 27%
half-life [4]: 0.35 h
clearance [5]: 28 mL/min/kg
bioavailability [7]: 35%
half-life [8]: 3.9 h
clearance [9]: 6 mL/min/kg
bioavailability [10]: 22%
half-life [11]: 2.9 h
clearance [12]: 15 mL/min/kg
Ki (B1 bradykinin receptor [1]): 0.51 nM

COC(=O)c1c(F)cccc1-c1ccc([C@@H](C)NC(=O)C2(NC(=O)C(F)(F)F)CC2)c(F)c1
Stability (Liver microsomes [13]): Stable
Stability [14]: Stable
Stability [15]: Stable
Stability (Liver microsomes [16]): Stable
Stability [17]: Stable
Stability [18]: Stable
Ratio (LLC-PK1): 2.3
Papp (human MDR1 (P-gp)): 28 ×10⁻⁶ cm/s
IC50 (B1 bradykinin receptor [6]): 1.9 nM
bioavailability [3]: 21%
half-life [4]: 0.5 h
clearance [5]: 42 mL/min/kg
bioavailability [7]: 5%
half-life [8]: 1.7 h
clearance [9]: 21 mL/min/kg
bioavailability [10]: 2%
half-life [11]: 2.2 h
clearance [12]: 28 mL/min/kg
Ki (B1 bradykinin receptor [1]): 0.57 nM

COC(=O)c1c(F)cccc1-c1ccc([C@@H](C)NC(=O)C2(NC(=O)C(F)(F)Cl)CC2)c(F)c1
Ratio (LLC-PK1): 2.5
Papp (human MDR1 (P-gp)): 34 ×10⁻⁶ cm/s
Ki (B1 bradykinin receptor [1]): 0.81 nM

COC(=O)c1c(F)cccc1-c1ccc([C@@H](C)NC(=O)C2(NC(=O)CC(F)(F)F)CC2)c(F)c1
Ratio (LLC-PK1): 8.6
Papp (human MDR1 (P-gp)): 25 ×10⁻⁶ cm/s
bioavailability [3]: 14%
half-life [4]: 1.44 h
clearance [5]: 25 mL/min/kg
Ki (B1 bradykinin receptor [1]): 0.13 nM

COC(=O)c1c(F)cccc1-c1ccc(CNC(=O)C2(NC(=O)CC(F)(F)F)CC2)c(F)c1
logP [2]: 2.9
Ratio (LLC-PK1): 18.4
Papp (human MDR1 (P-gp)): 23 ×10⁻⁶ cm/s
IC50 (B2 bradykinin receptor): > 10000 nM
Ki (B1 bradykinin receptor [1]): 0.81 nM

COC(=O)c1c(F)cccc1-c1ccc(CNC(=O)C2(NC(=O)C(F)(F)C(F)(F)F)CC2)c(F)c1
Ratio (LLC-PK1): 2.2
Papp (human MDR1 (P-gp)): 31 ×10⁻⁶ cm/s
IC50 (B2 bradykinin receptor): > 10000 nM
Ki (B1 bradykinin receptor [1]): 2.95 nM

COC(=O)c1ccccc1-c1ccc([C@@H](C)NC(=O)C2(NC(=O)C(F)(F)F)CC2)c(F)c1
Ratio (LLC-PK1): 2.2
Papp (human MDR1 (P-gp)): 34 ×10⁻⁶ cm/s
Ki (B1 bradykinin receptor [1]): 10.3 nM
